Blank lines part the entries; values can stand above or below the compound they belong to.
How the values were obtained:
[1] = Half life in iv dosed dog at pH 3.3; format: ADME, organism-based, Canis lupus familiaris; settings: in vivo
In short: (§1)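 Parent compound given i.v. as a solution in EtOH, PG, PEG400 and citric acid at pH 3.3. Total body clearance and T½ were derived from the i.v. group. Values are the mean of three animals per study.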

[2] = test system: Human immunodeficiency virus 1; test: Antiviral activity against HIV1 3B infected in human MT2 cells after 5 days by cell-titer method in presence of human serum albumin and alpha1-acid glycoprotein; format: functional, organism-based; settings: Human immunodeficiency virus 1, 3B, MT2, 120 h
In short: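 Same MT-2/HIV-1 IIIB assay (m.o.i. 0.01, 5 days at 37 °C, CellTiter-Glo read-out), run in 10% FBS with or without HSA (35 mg/ml) or α1-AGP (1.5 mg/ml). The combined-protein (serum-adjusted) EC₅₀ was calculated from the EC₅₀ values with each protein alone, using an equation derived from competitive binding assumptions.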

[3] = Clearance in iv dosed rat at pH 3.3; format: ADME, organism-based; settings: in vivo; in short: as §1
[4] = Oral bioavailability in dog at pH 2.2; format: ADME, organism-based, Canis lupus familiaris; settings: in vivo
In short: (§2)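 Oral dosing of parent compound as a solution in EtOH, PG, PEG400 and citric acid at pH 2.2, alongside an i.v. group (pH 3.3). F (%) was calculated from p.o. versus i.v. AUC. Values are the mean of three animals per study.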

[5] = Oral bioavailability in rat at pH 2.2; format: ADME, organism-based; settings: in vivo; in short: as §2
[6] = Clearance in iv dosed dog at pH 3.3; format: ADME, organism-based, Canis lupus familiaris; settings: in vivo; in short: as §1
[7] = target: Human immunodeficiency virus type 1 integrase (Human immunodeficiency virus 1, UniProt Q7ZJM1); test: Inhibition of HIV1 HXB2 integrase strand transfer activity by microtiter assay
Sequence of Human immunodeficiency virus type 1 integrase (Q7ZJM1 whole entry): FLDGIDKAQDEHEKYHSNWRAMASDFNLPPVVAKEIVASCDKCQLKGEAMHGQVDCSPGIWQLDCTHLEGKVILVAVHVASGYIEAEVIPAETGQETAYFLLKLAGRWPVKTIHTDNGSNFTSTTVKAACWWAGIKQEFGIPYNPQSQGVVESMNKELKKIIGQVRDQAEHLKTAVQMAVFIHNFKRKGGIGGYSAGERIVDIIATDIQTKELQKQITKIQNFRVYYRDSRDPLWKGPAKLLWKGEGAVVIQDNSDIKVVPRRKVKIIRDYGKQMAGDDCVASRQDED
In short: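 Strand transfer measured in a microtiter format using DIG-tagged target DNA, detected with anti-DIG antibody–horseradish peroxidase conjugate. IC50 reported in nM as the mean of at least two experiments.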

[8] = test system: Human immunodeficiency virus 1; test: Antiviral activity against HIV1 3B infected in human MT2 cells after 5 days by cell-titer assay in presence of 10% FBS; format: functional, organism-based; settings: Human immunodeficiency virus 1, 3B, MT2, 120 h
In short: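 MT-2 cells infected with HIV-1 IIIB (m.o.i. 0.01, 3 h), then about 1.5 × 10⁴ cells per well added to 9 concentrations of 5-fold serially diluted drug in triplicate, in culture medium with 10% FBS. Incubated 5 days at 37 °C. Viability read by CellTiter-Glo chemiluminescence after 10 min lysis at room temperature. Values are means of at least two experiments.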

[9] = Half life in iv dosed rat at pH 3.3; format: ADME, organism-based; settings: in vivo; in short: as §1

Structure (SMILES): CN1Cc2c(c(O)c3ncc(Cc4ccc(F)c(Cl)c4)cc3c2N(C)S(C)(=O)=O)C1=O
- half-life [1]: 8.8 h
- EC50 [2]: 35 nM
- clearance [3]: 3.67 mL/min/kg
- bioavailability [4]: 60%
- bioavailability [5]: 11%
- clearance [6]: 2 mL/min/kg
- IC50 [7]: 265 nM
- EC50 [8]: 1.1 nM
- half-life [9]: 1.7 h

Structure (SMILES): COc1c2c(c(O)c3ncc(Cc4ccc(F)cc4)cc13)C(=O)NC2
- EC50 [2]: 27 nM
- IC50 [7]: 14 nM
- EC50 [8]: 16 nM

- IC50 [7]: 100 nM
Structure (SMILES): COc1c2c(c(O)c3ncc(Cc4ccc(F)cc4)cc13)C(=O)N(C)C2
- EC50 [8]: 20 nM

Structure (SMILES): CN1Cc2c(c(O)c3ncc(Cc4ccc(F)cc4)cc3c2N(C)S(C)(=O)=O)C1=O
- half-life [1]: 4.4 h
- EC50 [2]: 7 nM
- clearance [3]: 8.17 mL/min/kg
- bioavailability [4]: 47%
- bioavailability [5]: 12%
- clearance [6]: 2.17 mL/min/kg
- IC50 [7]: 80 nM
- EC50 [8]: 2 nM
- half-life [9]: 0.4 h

Structure (SMILES): COc1c2c(c(O)c3ncc(Cc4ccc(F)cc4)cc13)C(=O)N(Cc1ccc(F)cc1)C2
- IC50 [7]: 600 nM
- EC50 [8]: 105 nM
